Assay results taken from ChEMBL document CHEMBL2169772, “Discovery of (2S)-1-[4-(2-{6-amino-8-[(6-bromo-1,3-benzodioxol-5-yl)sulfanyl]-9H-purin-9-yl}ethyl)piperidin-1-yl]-2-hydroxypropan-1-one (MPC-3100), a purine-based Hsp90 inhibitor” (J Med Chem, 2012).

Legend:
[1] = Cytotoxicity against human NCI-ADR-RES cells overexpressing P-gp 1 assessed as inhibition of tumor growth incubated for 72 hrs by luminometry; type: functional, cell-based
Summary of the method: (§1)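 Cells seeded at 5000 per well in DMEM with 10% serum and left overnight. Compound added from DMSO dilutions (0.4% DMSO final) for 72 h. After 5 min at room temperature, ATPLite two-step lysis and substrate added, 5 min incubation, then luminescence read. Values are the mean of at least two experiments.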

Heat shock protein HSP90 [2] = biological target: T1, Heat shock protein HSP90 (Homo sapiens, UniProt P07900+P08238); assay: Inhibition of human HSP90 using BODIPY labelled geldanamycin as substrate by fluorescence polarization assay; type: protein assay
[3] = Metabolic stability in human liver microsomes assessed as percent of residual drug in presence of NADPH incubated for 40 mins by LC-ESI-MS/MS method; type: ADME, Microsome; settings: liver microsomes, read-out: Stability
Summary of the method: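 Test article incubated in duplicate with human liver microsomes (0.5 mg/mL protein) in 100 mM potassium phosphate pH 7.4. Started with 1 mM NADPH. Stopped with acetonitrile at 0, 10, 20 and 40 min. LC-MS/MS peak area at 40 min reported as percent of 0 min. No-NADPH control incubated for 40 min.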

Heat shock protein HSP90 [4] = biological target: T1, Heat shock protein HSP90; assay: Inhibition of human HSP90 in HCT116 cells expressing Her2 gene assessed as degradation of Her2 after 4 hrs by luciferase reporter gene assay; type: cell-based; settings: hct-116
Summary of the method: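 HCT116 cells stably transfected with Her2 kinase domain (aa 641–975) fused to firefly luciferase. Seeded at 10 000 per well in DMEM with 10% serum and left overnight. Compound added from DMSO (0.4% final) for 4 h. Steady-Glo added at room temperature for 5 min, then luminescence read.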

HCT-116 = assay: Cytotoxicity against human HCT116 cells assessed as inhibition of tumor growth incubated for 72 hrs by luminometry; type: functional, cell-based; settings: HCT-116, 72 h; summary of the method: as §1
[5] = AUC in Swiss nude mouse at 2.5 mg/kg, iv by LC-ESI-MS/MS method; type: ADME, organism-based; parameters: dose 2.5 mg/kg, route intravenous; settings: plasma
Summary of the method: (§2)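 Intravenous dose in mice, vehicle DMA/PEG300/EtOH/H2O 3/40/12/45. Sampling at 5, 15, 30, 60, 120, 240, 480 and 720 min, three or five animals per time point. Cardiac-puncture EDTA plasma. Acetonitrile protein precipitation with internal standard, then LC-ESI-MS/MS (10–10 000 ng/mL curve). Parameters by noncompartmental fit.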

[6] = Cmax in Swiss nude mouse at 10 mg/kg, po by LC-ESI-MS/MS method; type: ADME, organism-based; parameters: dose 10 mg/kg, route oral; settings: in vivo
Summary of the method: (§3)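 Mice dosed by oral gavage, vehicle DMA/PEG300/EtOH/H2O (3/40/12/45, v/v/v/v). Blood drawn by cardiac puncture into EDTA plasma. Three or five animals per time point. Plasma precipitated with acetonitrile plus internal standard. Quantified by LC-ESI-MS/MS against a 10–10 000 ng/mL standard curve with QC samples. Noncompartmental analysis.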

[7] = AUC in Swiss nude mouse at 10 mg/kg, po by LC-ESI-MS/MS method; type: ADME, organism-based; parameters: dose 10 mg/kg, route oral; settings: plasma; summary of the method: as §3
[8] = Oral bioavailability in Swiss nude mouse at 10 mg/kg by LC-ESI-MS/MS method; type: ADME, organism-based; settings: in vivo; summary of the method: as §3
[9] = Tmax in Swiss nude mouse at 10 mg/kg, po by LC-ESI-MS/MS method; type: ADME, organism-based; parameters: dose 10 mg/kg, route oral; settings: in vivo; summary of the method: as §3
[10] = Half life in Swiss nude mouse at 2.5 mg/kg, iv by LC-ESI-MS/MS method; type: ADME, organism-based; parameters: dose 2.5 mg/kg, route intravenous; settings: in vivo; summary of the method: as §2
Mus musculus = assay: Hepatic clearance in Swiss nude mouse at 2.5 mg/kg, iv by LC-ESI-MS/MS method; type: ADME, organism-based, Liver; parameters: dose 2.5 mg/kg, route intravenous; settings: in vivo; summary of the method: as §2
[11] = Volume of distribution in Swiss nude mouse at 2.5 mg/kg, iv by LC-ESI-MS/MS method; type: ADME, organism-based; parameters: dose 2.5 mg/kg, route intravenous; settings: in vivo; summary of the method: as §2

SMILES | IC50 [1] | IC50 (Heat shock protein HSP90 [2]) | remaining at 40 min [3] | IC50 (Heat shock protein HSP90 [4]) | IC50 (HCT-116) | further results
CC(=O)C(=O)N1CCC(CCn2c(Sc3cc4c(cc3Br)OCO4)nc3c(N)ncnc32)CC1 | 100000 nM | 110 nM | 2% | 34 nM | 270 nM | –
Nc1ncnc2c1nc(Sc1cc3c(cc1Br)CCO3)n2CCC1CCN(C=O)CC1 | 1800 nM | 40 nM | – | 10 nM | 90 nM | –
Nc1ncnc2c1nc(Sc1cc3occc3cc1Br)n2CCC1CCN(C=O)CC1 | 1100 nM | 59 nM | 53% | 48 nM | 260 nM | AUC [5]: 880 ng·h/mL; Cmax [6]: 2230 ng/mL; AUC [7]: 4610 ng·h/mL; bioavailability [8]: 131%; Tmax [9]: 30 min; half-life [10]: 18 min; CLH (Mus musculus): 47.35 mL/min/kg; Vd [11]: 1.06 L/kg
Nc1ncnc2c1nc(Sc1cc3c(cc1Br)OCO3)n2CCC1CCC(F)(F)CC1 | – | 1000 nM | 15% | – | – | –
Nc1ncnc2c1nc(Sc1cc3c(cc1Br)OCO3)n2CCC1CCN(C(=O)[C@@H]2CCCN2)CC1 | 89000 nM | 60 nM | 38% | 190 nM | 830 nM | –
Nc1ncnc2c1nc(Sc1cc3c(cc1Br)OCO3)n2CCC1CCOCC1 | – | 57 nM | 0% | 90 nM | 590 nM | –
Nc1ncnc2c1nc(Sc1cc3c(cc1Br)OCO3)n2CC[C@H]1CCCCN1C=O | – | 190 nM | – | – | – | –
Nc1ncnc2c1nc(Sc1cc3c(cc1Cl)OCO3)n2CCC1CCN(C=O)CC1 | 7600 nM | 210 nM | 31% | 92 nM | 1400 nM | –
Nc1ncnc2c1nc(Sc1cc3ccoc3cc1Br)n2CCC1CCN(C=O)CC1 | 7900 nM | 900 nM | 51% | 660 nM | 4400 nM | –
CC(C)(N)C(=O)N1CCC(CCn2c(Sc3cc4c(cc3Br)OCO4)nc3c(N)ncnc32)CC1 | 50000 nM | 180 nM | – | 960 nM | 1600 nM | –
CC(C)(C)n1nnnc1N1CCC(CCn2c(Sc3cc4c(cc3Br)OCO4)nc3c(N)ncnc32)CC1 | – | 1800 nM | – | – | – | –
Nc1ncnc2c1nc(Sc1cc3c(cc1Br)OCO3)n2CCc1ccccc1Cl [CHLORODERIVATIVE] | – | 30 nM | < 1% | 50 nM | 200 nM | –
Nc1ncnc2c1nc(Sc1cc3c(cc1Br)C(=O)CC3)n2CCC1CCN(C=O)CC1 | 100000 nM | 60 nM | 30% | 60 nM | 270 nM | –
Nc1ncnc2c1nc(Sc1cc3c(cc1Br)OCO3)n2CCC1CCN(C(=O)C2CC2)CC1 | 930 nM | 110 nM | 1% | 110 nM | 650 nM | –
C[C@H](O)C(=O)N1CCC(CCn2c(Sc3cc4c(cc3Br)CCO4)nc3c(N)ncnc32)CC1 | 11000 nM | 34 nM | 21% | 28 nM | 210 nM | –
Nc1ncnc2c1nc(Sc1cc3c(cc1Br)OCO3)n2CCC1CCN(CC2CCCCC2)CC1 | 722 nM | 240 nM | 10% | 250 nM | 1000 nM | –
CN1CCOc2cc(Br)c(Sc3nc4c(N)ncnc4n3CCC3CCN(C=O)CC3)cc21 | 20000 nM | 310 nM | 0% | 210 nM | 1500 nM | –
Nc1ncnc2c1nc(Sc1cc3c(cc1Br)OCO3)n2CC[C@@H]1CCCCN1C=O | – | 180 nM | – | – | – | –
Nc1ncnc2c1nc(Sc1cc3c(cc1Br)OCO3)n2CCC1CCN(C(=O)C2CCCC2)CC1 | 370 nM | 250 nM | 0% | 250 nM | 1300 nM | –

SMILES | IC50 [1] | IC50 (Heat shock protein HSP90 [2]) | remaining at 40 min [3] | IC50 (Heat shock protein HSP90 [4]) | IC50 (HCT-116) | further results
Cn1nnnc1N1CCC(CCn2c(Sc3cc4c(cc3Br)OCO4)nc3c(N)ncnc32)CC1 | 130 nM | 45 nM | 0% | 31 nM | 62 nM | –
C#CCN1CCC(CCn2c(Sc3cc4c(cc3Br)OCO4)nc3c(N)ncnc32)CC1 | 700 nM | 110 nM | 10% | 100 nM | 740 nM | –
Nc1ncnc2c1nc(Sc1cc3c(cc1Br)OCC3)n2CCC1CCN(C=O)CC1 | 86000 nM | 400 nM | 5% | 280 nM | 1200 nM | –
Nc1ncnc2c1nc(Sc1cc3c(cc1Br)OCO3)n2CCC1CCNCC1 | > 100000 nM | 470 nM | 78% | 950 nM | 4600 nM | –
CC(=O)N1CCC(CCn2c(Sc3cc4c(cc3Br)OCO4)nc3c(N)ncnc32)CC1 | 3000 nM | 60 nM | 17% | 90 nM | 730 nM | –
Nc1ncnc2c1nc(Sc1cc3c(cc1Br)OCO3)n2CCC1CCN(CC(F)(F)F)CC1 | – | 600 nM | – | – | – | –
C[C@H](N)C(=O)N1CCC(CCn2c(Sc3cc4c(cc3Br)OCO4)nc3c(N)ncnc32)CC1 | 100000 nM | 110 nM | 69% | 200 nM | 1200 nM | –
CN1CCOc2cc(Sc3nc4c(N)ncnc4n3CCC3CCN(C=O)CC3)c(Br)cc21 | 100000 nM | 65 nM | – | 32 nM | 250 nM | –
CN(C)CC(=O)N1CCC(CCn2c(Sc3cc4c(cc3Br)OCO4)nc3c(N)ncnc32)CC1 | 100000 nM | 70 nM | – | 80 nM | 200 nM | –
C[C@H](O)C(=O)N1CCC(CCn2c(Sc3cc4c(cc3Cl)OCO4)nc3c(N)ncnc32)CC1 | 20000 nM | 650 nM | 32% | 540 nM | 2700 nM | –
CC(C)C[C@H](N)C(=O)N1CCC(CCn2c(Sc3cc4c(cc3Br)OCO4)nc3c(N)ncnc32)CC1 | 34000 nM | 68 nM | 44% | 110 nM | 890 nM | –
Nc1ncnc2c1nc(Sc1cc3c(cc1Br)OCO3)n2CCc1ccccc1Br [BROMODERIVATIVE] | – | 30 nM | < 1% | 50 nM | 200 nM | –
CC(C)(O)C(=O)N1CCC(CCn2c(Sc3cc4c(cc3Br)OCO4)nc3c(N)ncnc32)CC1 | – | > 5000 nM | – | – | – | –
CCCC(=O)N1CCC(CCn2c(Sc3cc4c(cc3Br)OCO4)nc3c(N)ncnc32)CC1 | 2000 nM | 300 nM | 0% | – | 850 nM | –
N#Cc1cc2c(cc1Sc1nc3c(N)ncnc3n1CCC1CCN(C=O)CC1)OCO2 | – | 210 nM | 81% | 250 nM | 25000 nM | –
Nc1ncnc2c1nc(Sc1cc3c(cc1Br)OCO3)n2CCc1ccccc1F | – | 30 nM | < 1% | 50 nM | 200 nM | –
CC(C)CN1CCC(CCn2c(Sc3cc4c(cc3Br)OCO4)nc3c(N)ncnc32)CC1 | 1980 nM | 700 nM | – | 110 nM | – | –
Nc1ncnc2c1nc(Sc1cc3c(cc1Br)CCC3)n2CCC1CCN(C=O)CC1 | 230 nM | 20 nM | 1% | – | 20 nM | –
